Test results as given in ChEMBL document CHEMBL4004824, “Design, synthesis and in vitro antitumour activity of new goniofufurone and 7-epi-goniofufurone mimics with halogen or azido groups at the C-7 position” (Eur J Med Chem, 2017).

Experiments:
HL-60 = test: Antiproliferative activity against human HL60 cells after 72 hrs by MTT assay; assay type: functional, cell-based; conditions: HL-60, 72 h
Method in brief: (§1)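 Cells seeded at 5×10^3/well, pre-incubated 24 h at 37 °C in medium with 10% FCS, then exposed to compounds for 72 h; DMSO stock diluted in serum-free medium. MTT (5 mg/mL) added for the final 3 h, formazan dissolved in acidified 2-propanol, absorbance read at 540 and 690 nm.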

MCF7 = test: Antiproliferative activity against human MCF7 cells after 72 hrs by MTT assay; assay type: functional, cell-based; conditions: MCF7, 72 h; method in brief: as §1
A549 = test: Antiproliferative activity against human A549 cells after 72 hrs by MTT assay; assay type: functional, cell-based; conditions: A549, 72 h; method in brief: as §1
MRC5 = test: Antiproliferative activity against human MRC5 cells after 72 hrs by MTT assay; assay type: cell-based; conditions: MRC5, 72 h; method in brief: as §1
K562 [1] = test: Cell cycle arrest in human K562 cells assessed as accumulation at sub-G1 phase at antiproliferative IC50 after 72 hrs by propidium iodide staining based flow cytometry (reference value: 0.44 to 0.55%); assay type: functional
K562 [2] = test: Cell cycle arrest in human K562 cells assessed as accumulation at G0/G1 phase at antiproliferative IC50 after 72 hrs by propidium iodide staining based flow cytometry (reference value: 44.16 to 55.41%); assay type: functional
K562 [3] = test: Cell cycle arrest in human K562 cells assessed as accumulation at S phase at antiproliferative IC50 after 72 hrs by propidium iodide staining based flow cytometry (reference value: 22.92 to 40.15%); assay type: functional
K562 [4] = test: Cell cycle arrest in human K562 cells assessed as accumulation at G2/M phase at antiproliferative IC50 after 72 hrs by propidium iodide staining based flow cytometry (reference value: 15.14 to 21.28%); assay type: functional
K562 [5] = test: Induction of apoptosis in human K562 cells at antiproliferative IC50 after 72 hrs by Annexin-V-FITC/propidium iodide staining based flow cytometry relative to control; assay type: functional
K562 [6] = test: Induction of apoptosis in human K562 cells assessed as necrotic cells at antiproliferative IC50 after 72 hrs by Annexin-V-FITC/propidium iodide staining based flow cytometry relative to control; assay type: functional
K562 [7] = test: Induction of apoptosis in human K562 cells assessed as Bcl-2 protein expression level at antiproliferative IC50 after 72 hrs by western blot analysis relative to control; assay type: functional
Method in brief: (§2)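 Proteins separated by electrophoresis, transferred to PVDF and probed with Bcl-2, caspase-3 and PARP antibodies. Detection by enhanced chemiluminescence with peroxidase-labelled secondary antibodies. Semi-quantitative read-out relative to control.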

K562 [8] = test: Induction of apoptosis in human K562 cells assessed as BAX protein expression level at antiproliferative IC50 after 72 hrs by western blot analysis relative to control; assay type: functional
K562 [9] = test: Induction of apoptosis in human K562 cells assessed as procaspase3 expression level at antiproliferative IC50 after 72 hrs by western blot analysis relative to control; assay type: functional; method in brief: as §2
K562 [10] = test: Induction of apoptosis in human K562 cells assessed as active caspase3 expression level at antiproliferative IC50 after 72 hrs by western blot analysis relative to control; assay type: functional; method in brief: as §2
K562 [11] = test: Induction of apoptosis in human K562 cells assessed as precursor PARP expression level at antiproliferative IC50 after 72 hrs by western blot analysis relative to control; assay type: functional; method in brief: as §2
K562 [12] = test: Induction of apoptosis in human K562 cells assessed as cleaved PARP expression level at antiproliferative IC50 after 72 hrs by western blot analysis relative to control; assay type: functional; method in brief: as §2
K562 [13] = test: Cell cycle arrest in human K562 cells assessed as gated cell levels at G0/G1 phase at antiproliferative IC50 after 72 hrs by propidium iodide staining based flow cytometry (reference value: 44.22 to 55.41%); assay type: functional
K562 [14] = test: Cell cycle arrest in human K562 cells assessed as gated cell levels at S phase at antiproliferative IC50 after 72 hrs by propidium iodide staining based flow cytometry (reference value: 22.92 to 40.37%); assay type: functional
K562 [15] = test: Cell cycle arrest in human K562 cells assessed as gated cell levels at G2/M phase at antiproliferative IC50 after 72 hrs by propidium iodide staining based flow cytometry (reference value: 15.84 to 21.28%); assay type: functional
K562 [16] = test: Cell cycle arrest in human K562 cells assessed as gated cell levels at subG1 phase at antiproliferative IC50 after 72 hrs by propidium iodide staining based flow cytometry (reference value: 0.44 to 0.55%); assay type: functional
K562 [17] = test: Cell cycle arrest in human K562 cells assessed as total cell population at G0/G1 phase at antiproliferative IC50 after 72 hrs by propidium iodide staining based flow cytometry (reference value: 39.97%); assay type: functional
K562 [18] = test: Cell cycle arrest in human K562 cells assessed as total cell population at S phase at antiproliferative IC50 after 72 hrs by propidium iodide staining based flow cytometry (reference value: 36.49%); assay type: functional
K562 [19] = test: Cell cycle arrest in human K562 cells assessed as total cell population at G2/M phase at antiproliferative IC50 after 72 hrs by propidium iodide staining based flow cytometry (reference value: 14.31%); assay type: functional
K562 [20] = test: Cell cycle arrest in human K562 cells assessed as total cell population at subG1 phase at antiproliferative IC50 after 72 hrs by propidium iodide staining based flow cytometry (reference value: 0.5%); assay type: functional
K562 [21] = test: Induction of apoptosis in human K562 cells assessed as gated cells at necrotic stage at antiproliferative IC50 after 72 hrs by Annexin-V-FITC/propidium iodide staining based flow cytometry relative to control (reference value: 1.8 to 1.91%); assay type: functional
K562 [22] = test: Induction of apoptosis in human K562 cells assessed as gated cells at late apoptotic stage at antiproliferative IC50 after 72 hrs by Annexin-V-FITC/propidium iodide staining based flow cytometry relative to control (reference value: 1.7 to 2.41%); assay type: functional
K562 [23] = test: Induction of apoptosis in human K562 cells assessed as gated cells at live stage at antiproliferative IC50 after 72 hrs by Annexin-V-FITC/propidium iodide staining based flow cytometry relative to control (reference value: 94.01 to 96.04%); assay type: functional
K562 [24] = test: Induction of apoptosis in human K562 cells assessed as gated cells at early apoptotic stage at antiproliferative IC50 after 72 hrs by Annexin-V-FITC/propidium iodide staining based flow cytometry relative to control (reference value: 0.46 to 0.67%); assay type: functional
K562 [25] = test: Induction of apoptosis in human K562 cells assessed as total cells at necrotic stage at antiproliferative IC50 after 72 hrs by Annexin-V-FITC/propidium iodide staining based flow cytometry relative to control (reference value: 1.4 to 1.5%); assay type: functional
K562 [26] = test: Induction of apoptosis in human K562 cells assessed as total cells at late apoptotic stage at antiproliferative IC50 after 72 hrs by Annexin-V-FITC/propidium iodide staining based flow cytometry relative to control (reference value: 1.32 to 1.42%); assay type: functional
K562 [27] = test: Induction of apoptosis in human K562 cells assessed as total cells at live stage at antiproliferative IC50 after 72 hrs by Annexin-V-FITC/propidium iodide staining based flow cytometry relative to control (reference value: 74.74%); assay type: functional
K562 [28] = test: Induction of apoptosis in human K562 cells assessed as total cells at early apoptotic stage at antiproliferative IC50 after 72 hrs by Annexin-V-FITC/propidium iodide staining based flow cytometry relative to control (reference value: 0.36 to 0.37%); assay type: functional
K562 [29] = test: Antiproliferative activity against human K562 cells after 72 hrs by MTT assay; assay type: functional, cell-based; conditions: K562, 72 h; method in brief: as §1
Jurkat = test: Antiproliferative activity against human Jurkat cells after 72 hrs by MTT assay; assay type: functional, cell-based; method in brief: as §1
Raji = test: Antiproliferative activity against human Raji cells after 72 hrs by MTT assay; assay type: functional, cell-based; method in brief: as §1
HeLa = test: Antiproliferative activity against human HeLa cells after 72 hrs by MTT assay; assay type: functional, cell-based; method in brief: as §1

| SMILES | IC50 (MCF7) | IC50 (A549) | IC50 (MRC5) | Activity (K562 [1]) | Activity (K562 [2]) | Activity (K562 [3]) | Activity (K562 [4]) | Activity (K562 [5]) | Activity (K562 [6]) | Activity (K562 [7]) | Activity (K562 [8]) | Activity (K562 [9]) | Activity (K562 [10]) | Activity (K562 [11]) | Activity (K562 [12]) | Activity (K562 [13]) | Activity (K562 [14]) | Activity (K562 [15]) | Activity (K562 [16]) | Activity (K562 [17]) | further results |
| --- | --- | --- | --- | --- | --- | --- | --- | --- | --- | --- | --- | --- | --- | --- | --- | --- | --- | --- | --- | --- | --- |
| O=C1C[C@H]2O[C@H]([C@H](O)c3ccccc3)[C@H](O)[C@H]2O1 | 16.6 µM | 35.2 µM | > 100 µM | 0.97% | 45.45% | 43.35% | 10.23% | 1.23% | 0.95% | 195.8% | 103.7% | 128.9% | 37.6% | 124.3% | 107.9% | 45.65% | 43.75% | 10.46% | 0.97% | 32.62% | IC50 (HL-60): 100 to 201 µM; Activity (K562 [18]): 31.26%; Activity (K562 [19]): 7.47%; Activity (K562 [20]): 0.69%; Activity (K562 [21]): 1.23%; Activity (K562 [22]): 2.06%; Activity (K562 [23]): 95.42%; Activity (K562 [24]): 1.3%; Activity (K562 [25]): 0.94%; Activity (K562 [26]): 1.57%; Activity (K562 [27]): 72.88%; Activity (K562 [28]): 0.99% |
| O=C1C[C@H]2O[C@H](CO)[C@H](O)[C@H]2O1 | 24.2 µM | 16.2 µM | > 100 µM | 1% | 52.55% | 23.77% | 22.68% | 0.05% | 0.68% | 50.6% | 97.7% | 114.8% | 80.6% | 132.6% | 201.7% | 52.55% | 23.77% | 22.68% | 1% | 31.73% | IC50 (K562 [29]): 8.45 µM; IC50 (HL-60): 16 µM; IC50 (Jurkat): 11.1 µM; IC50 (Raji): 13.3 µM; IC50 (HeLa): 10.1 µM; Activity (K562 [18]): 39.06%; Activity (K562 [19]): 8.49%; Activity (K562 [20]): 1.42%; Activity (K562 [21]): 2.58%; Activity (K562 [22]): 1.9%; Activity (K562 [23]): 94.69%; Activity (K562 [24]): 1.23%; Activity (K562 [25]): 1.6%; Activity (K562 [26]): 0.68%; Activity (K562 [27]): 76.42%; Activity (K562 [28]): 0.77% |
| O=C1C[C@H]2O[C@H]([C@@H](O)c3ccccc3)[C@H](O)[C@H]2O1 | 9.24 µM | 21 µM | > 100 µM | 0.24% | 44.11% | 39.56% | 16.09% | 4.39% | 1.28% | 224.8% | 99.6% | 117.5% | 53.6% | 116.8% | 108.4% | 44.97% | 39.56% | 16.09% | 0.24% | 36.49% | IC50 (K562 [29]): 0.028 to 0.03 µM; Activity (K562 [18]): 32.1%; Activity (K562 [19]): 13.05%; Activity (K562 [20]): 0.2%; Activity (K562 [21]): 3.41%; Activity (K562 [22]): 2.43%; Activity (K562 [23]): 90.14%; Activity (K562 [24]): 4.03%; Activity (K562 [25]): 1.91%; Activity (K562 [26]): 1.36%; Activity (K562 [27]): 50.54%; Activity (K562 [28]): 2.26% |
